Common to all, as to format: functional
The subject of experiment [1] is Bacteria. In words: MIC ratio measured as the mean MICs of gram-positive bacteria. The method in brief:
(§1)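 Geometric mean of the microtitration MICs (µg/mL) over the Gram-negative organisms, and separately over the Gram-positive organisms, of the 10-strain panel; individual MICs averaged from multiple experiments.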

In experiment [2] the test system is Streptococcus pneumoniae. Put plainly: The in vivo potency was determined in female charles river CD-1 mice infected with Streptococcus pneumoniae after sc administration. The settings on record: for ED50: Streptococcus pneumoniae, sc, read-out: PD50. The method in brief:
(§2)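 Acute lethal systemic infection in female CD-1 mice, 16 mice per route; single subcutaneous dose given at the time of challenge; median protective dose (PD50, mg/kg) determined.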

Experiment [3] relates to Escherichia coli. In words: Antibacterial activity was determined against gram negative organism, Escherichia coli vogel. The method in brief: (§3)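 MIC (µg/mL) by standard microtitration against a panel of 10 Gram-positive and Gram-negative organisms; values averaged from multiple experiments.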
The test system of experiment [4] is Streptococcus pneumoniae. Put plainly: The in vivo potency was determined in female charles river CD-1 mice infected with Streptococcus pneumoniae after peroral administration. The note with it: for ED50: Streptococcus pneumoniae, po, read-out: PD50. The procedure, abridged: (§4)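 Acute lethal systemic infection in female CD-1 mice, 16 mice per route; single dose given orally by gavage at the time of challenge; median protective dose (PD50, mg/kg) determined.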

Experiment [5] relates to Bacteria. Put plainly: Antibacterial activity was determined against gram negative organism, Providencia rettgeri. M1771. The method in brief: as §3
In experiment [6] the test system is Streptococcus pyogenes. In words: The in vivo potency was determined in female charles river CD-1 mice infected with Streptococcus pyogenes after sc administration. The note with it: for ED50: Streptococcus pyogenes, sc, read-out: PD50. The method in brief:
as §2

The test system of experiment [7] is Streptococcus pneumoniae. In words: Antibacterial activity was determined against gram positive organism, Streptococcus pneumoniae SV-1. The method in brief:
as §3

The test system of experiment [8] is Streptococcus pyogenes. Put plainly: Antibacterial activity was determined against gram positive organism, Streptococcus pyogenes C203. The procedure, abridged: as §3
A further experiment relates to Enterococcus faecalis. In words: Antibacterial activity was determined against gram positive organism, Streptococcus faecalis MGH-2. The procedure, abridged: as §3
Experiment [9] deals with Escherichia coli. In words: The in vivo potency was determined in female charles river CD-1 mice infected with Escherichia coli after peroral administration. The note with it: for ED50: Escherichia coli, po, read-out: PD50. The procedure, abridged: as §4
The next experiment concerns Enterobacter cloacae. In words: Antibacterial activity was determined against gram negative organism, Enterobacter cloacae MA2646.
The next experiment deals with Klebsiella pneumoniae. In words: Antibacterial activity was determined against gram negative organism, Klebsiella pneumoniae MGH-2. The procedure, abridged: as §3
Experiment [10] concerns Staphylococcus aureus. Put plainly: Antibacterial activity was determined against gram positive organism, Staphylococcus aureus H228. The procedure, abridged:
as §3

In experiment [11] the test system is Streptococcus pyogenes. Put plainly: The in vivo potency was determined in female charles river CD-1 mice infected with Streptococcus pyogenes after peroral administration. The note with it: for ED50: Streptococcus pyogenes, po, read-out: PD50. The method in brief: as §4
The test system of experiment [12] is Escherichia coli. In words: The in vivo potency was determined in female charles river CD-1 mice infected with Escherichia coli after sc administration. The note with it: for ED50: Escherichia coli, sc, read-out: PD50. The procedure, abridged: as §2
For experiment [13], the system named is Staphylococcus aureus. In words: Antibacterial activity was determined against gram positive organism, Staphylococcus aureus UC76. The method in brief:
as §3

In a further experiment the test system is Pseudomonas aeruginosa. In words: Antibacterial activity was determined against gram negative organism, Pseudomonas aeruginosa UI-18. The method in brief: as §3
For experiment [14], the target named is DNA gyrase (Escherichia coli) (UniProt P0AES6+P0AES4). In words: Minimum inhibitory concentration against Escherichia coli DNA-gyrase in supercoiling assay.
The subject of experiment [15] is Bacteria. Put plainly: MIC ratio measured as the mean MICs of gram-negative bacteria. The method in brief:
as §1

The mark [16] stands for this setting: Escherichia coli, read-out: MIC.
Setting [17] is: Streptococcus pneumoniae, read-out: MIC.
Where [18] appears, read: Streptococcus pyogenes, read-out: MIC.
The mark [19] stands for this setting: Enterococcus faecalis, read-out: MIC.
The mark [20] stands for this setting: Enterobacter cloacae, read-out: MIC.
Where [21] appears, read: Klebsiella pneumoniae, read-out: MIC.
Setting [22] is: Staphylococcus aureus, read-out: MIC.
Where [23] appears, read: Pseudomonas aeruginosa, read-out: MIC.

Molecules are shown by their SMILES. ≈ marks a conversion by molar mass, not a printed value.

With `NC1CCN(c2c(F)cc3c(=O)c(C(=O)O)cn(C4CC4)c3c2Cl)C1` (stereo in doubt; 1h-4) [CLINAFLOXACIN], in the experiment on Bacteria [1], the “Geometric mean MIC over Gram-positive bacteria (µg/mL)” value is on record as 0.029. For the same molecule, the PD50 was found to be 5 mg/kg with Streptococcus pneumoniae [2]; 14 mg/kg in the experiment with Streptococcus pneumoniae [4]; 4 mg/kg in the experiment with Streptococcus pyogenes [6]; 3 mg/kg in the experiment on Escherichia coli [9]; 10 mg/kg with Streptococcus pyogenes [11]; 0.6 mg/kg with Escherichia coli [12]. Also, the MIC was 0.025 µg/mL (≈ 0.0683 µM) against Escherichia coli [3]; 0.025 µg/mL (≈ 0.0683 µM) in the experiment with Bacteria [5]; 0.025 µg/mL (≈ 0.0683 µM) with Streptococcus pneumoniae [7]; 0.05 µg/mL (≈ 0.137 µM) with Streptococcus pyogenes [8]; 0.05 µg/mL (≈ 0.137 µM) against Enterococcus faecalis; 0.025 µg/mL (≈ 0.0683 µM) in the experiment with Enterobacter cloacae. Moreover, the MIC in the experiment with Klebsiella pneumoniae amounted to 0.025 µg/mL (≈ 0.0683 µM); against Staphylococcus aureus [10], 0.025 µg/mL (≈ 0.0683 µM); in the experiment on Staphylococcus aureus [13] it was 0.013 µg/mL (≈ 0.0355 µM); against Pseudomonas aeruginosa, 0.05 µg/mL (≈ 0.137 µM).

Take `C[C@@H]1CN(c2c(F)c(N)c3c(=O)c(C(=O)O)cn(C4CC4)c3c2F)C[C@H](C)N1` [SPARFLOXACIN]: the “Geometric mean MIC over Gram-positive bacteria (µg/mL)” value in the experiment with Bacteria [1] was determined as 0.05. Also, the ED50 in the experiment on Streptococcus pneumoniae [2] came out at 17 mg/kg; in the experiment with Streptococcus pneumoniae [4], 17 mg/kg; with Streptococcus pyogenes [6] it was 13 mg/kg; with Escherichia coli [9], 1 mg/kg; in the experiment with Streptococcus pyogenes [11], 14 mg/kg; with Escherichia coli [12] it was 0.4 mg/kg. The MIC with Escherichia coli [3] (setting [16]) is 0.025 µg/mL (≈ 0.0637 µM); in the experiment on Bacteria [5] (Bacteria, read-out: MIC), 0.2 µg/mL (≈ 0.51 µM); with Streptococcus pneumoniae [7] (setting [17]), 0.05 µg/mL (≈ 0.127 µM); with Streptococcus pyogenes [8] (setting [18]), 0.1 µg/mL (≈ 0.255 µM); in the experiment with Enterococcus faecalis (setting [19]), 0.1 µg/mL (≈ 0.255 µM); in the experiment with Enterobacter cloacae (setting [20]) it was 0.025 µg/mL (≈ 0.0637 µM). For the same molecule, the MIC is 0.05 µg/mL (≈ 0.127 µM) in the experiment on Klebsiella pneumoniae (setting [21]); 0.05 µg/mL (≈ 0.127 µM) in the experiment on Staphylococcus aureus [10] (setting [22]); 2.5 µg/mL (≈ 6.37 µM) in [14]; 0.013 µg/mL (≈ 0.0331 µM) in the experiment on Staphylococcus aureus [13] (setting [22]); 0.8 µg/mL (≈ 2.04 µM) with Pseudomonas aeruginosa (setting [23]). In addition, the Geometric mean MIC over Gram-negative bacteria (µg/mL) in the experiment on Bacteria [15] is 0.087.

For `CCNCC1CCN(c2c(F)c(N)c3c(=O)c(C(=O)O)cn(C4CC4)c3c2F)C1` (stereo not drawn), the “Geometric mean MIC over Gram-positive bacteria (µg/mL)” value in the experiment on Bacteria [1] amounted to 0.0082. Also, the ED50 with Streptococcus pneumoniae [2] came out at 3 mg/kg; in the experiment with Streptococcus pneumoniae [4], 5 mg/kg; in the experiment with Streptococcus pyogenes [6], 5 mg/kg; in the experiment with Escherichia coli [9] it was 16 mg/kg; in the experiment on Streptococcus pyogenes [11] it was 16 mg/kg; in the experiment on Escherichia coli [12] it was 2 mg/kg. Moreover, the MIC amounted to 0.05 µg/mL (≈ 0.123 µM) in the experiment with Escherichia coli [3] (setting [16]); 0.1 µg/mL (≈ 0.246 µM) with Bacteria [5] (Bacteria, read-out: MIC); 0.003 µg/mL (≈ 0.00738 µM) in the experiment on Streptococcus pneumoniae [7] (setting [17]); 0.013 µg/mL (≈ 0.032 µM) in the experiment with Streptococcus pyogenes [8] (setting [18]); 0.025 µg/mL (≈ 0.0615 µM) in the experiment with Enterococcus faecalis (setting [19]); 0.05 µg/mL (≈ 0.123 µM) in the experiment with Enterobacter cloacae (setting [20]). Besides, the MIC is 0.05 µg/mL (≈ 0.123 µM) in the experiment with Klebsiella pneumoniae (setting [21]); 0.013 µg/mL (≈ 0.032 µM) in the experiment on Staphylococcus aureus [10] (setting [22]); 0.5 µg/mL (≈ 1.23 µM) in experiment [14]; 0.003 µg/mL (≈ 0.00738 µM) in the experiment on Staphylococcus aureus [13] (setting [22]); 0.2 µg/mL (≈ 0.492 µM) in the experiment with Pseudomonas aeruginosa (setting [23]). Further, the Geometric mean MIC over Gram-negative bacteria (µg/mL) in the experiment on Bacteria [15] was 0.075.

With `CCNCC1CCN(c2c(F)cc3c(=O)c(C(=O)O)cn(C4CC4)c3c2F)C1` (stereo not drawn) [PD-117558], the “Geometric mean MIC over Gram-positive bacteria (µg/mL)” value with Bacteria [1] is on record as 0.025. The ED50 turned out to be 0.5 mg/kg in the experiment on Streptococcus pneumoniae [2]; 2 mg/kg with Streptococcus pneumoniae [4]; 2 mg/kg with Streptococcus pyogenes [6]; 4 mg/kg in the experiment with Escherichia coli [9]; 5 mg/kg in the experiment on Streptococcus pyogenes [11]; 1 mg/kg in the experiment with Escherichia coli [12]. Moreover, the MIC with Escherichia coli [3] (setting [16]) was determined as 0.05 µg/mL (≈ 0.128 µM); in the experiment with Bacteria [5] (Bacteria, read-out: MIC) it was 0.2 µg/mL (≈ 0.511 µM); in the experiment on Streptococcus pneumoniae [7] (setting [17]), 0.025 µg/mL (≈ 0.0639 µM); with Streptococcus pyogenes [8] (setting [18]), 0.025 µg/mL (≈ 0.0639 µM); with Enterococcus faecalis (setting [19]), 0.025 µg/mL (≈ 0.0639 µM); with Enterobacter cloacae (setting [20]) it was 0.1 µg/mL (≈ 0.255 µM). In addition, the MIC in the experiment with Klebsiella pneumoniae (setting [21]) turned out to be 0.1 µg/mL (≈ 0.255 µM); in the experiment on Staphylococcus aureus [10] (setting [22]) it was 0.05 µg/mL (≈ 0.128 µM); in experiment [14] it was 0.25 µg/mL (≈ 0.639 µM); in the experiment with Staphylococcus aureus [13] (setting [22]), 0.013 µg/mL (≈ 0.0332 µM); in the experiment on Pseudomonas aeruginosa (setting [23]), 0.4 µg/mL (≈ 1.02 µM). Further, in the experiment on Bacteria [15], the Geometric mean MIC over Gram-negative bacteria (µg/mL) came to 0.13.

With `O=C(O)c1cn(C2CC2)c2c(F)c(N3CCNCC3)c(F)cc2c1=O`, in the experiment on Bacteria [1], the “Geometric mean MIC over Gram-positive bacteria (µg/mL)” value is given as 0.4. Moreover, the ED50 in the experiment with Streptococcus pneumoniae [2] worked out at 9 mg/kg; in the experiment with Streptococcus pneumoniae [4], 33 mg/kg; in the experiment with Streptococcus pyogenes [6] it was 29 mg/kg; in the experiment with Escherichia coli [9], 0.5 mg/kg; in the experiment on Streptococcus pyogenes [11] it was 59 mg/kg; with Escherichia coli [12], 0.3 mg/kg. Besides, the MIC in the experiment on Escherichia coli [3] (setting [16]) worked out at 0.05 µg/mL (≈ 0.143 µM); with Bacteria [5] (Bacteria, read-out: MIC), 0.1 µg/mL (≈ 0.286 µM); in the experiment on Streptococcus pneumoniae [7] (setting [17]), 0.8 µg/mL (≈ 2.29 µM); in the experiment on Streptococcus pyogenes [8] (setting [18]), 0.8 µg/mL (≈ 2.29 µM); with Enterococcus faecalis (setting [19]) it was 0.4 µg/mL (≈ 1.15 µM); with Enterobacter cloacae (setting [20]), 0.05 µg/mL (≈ 0.143 µM). Moreover, the MIC stood at 0.05 µg/mL (≈ 0.143 µM) with Klebsiella pneumoniae (setting [21]); 0.4 µg/mL (≈ 1.15 µM) in the experiment on Staphylococcus aureus [10] (setting [22]); 0.5 µg/mL (≈ 1.43 µM) in experiment [14]; 0.1 µg/mL (≈ 0.286 µM) in the experiment with Staphylococcus aureus [13] (setting [22]); 0.2 µg/mL (≈ 0.573 µM) in the experiment with Pseudomonas aeruginosa (setting [23]). Besides, the Geometric mean MIC over Gram-negative bacteria (µg/mL) in the experiment on Bacteria [15] is 0.076.

Values taken from ChEMBL document CHEMBL1125826, “Synthesis and biological activity of 5-amino- and 5-hydroxyquinolones, and the overwhelming influence of the remote N1-substituent in determining the structure-activity relationship” (1991).
